In ChEMBL document CHEMBL1136753, “Optimization of 2-phenylaminoimidazo[4,5-h]isoquinolin-9-ones: orally active inhibitors of lck kinase” (J Med Chem, 2003):

Experiments:
Homo sapiens = organism: Homo sapiens; experiment: Inhibition of IL-2 production in human whole blood; type: functional
Jurkat = experiment: Inhibition of Calcium release in jurkat cells; type: functional, cell-based; details: Homo sapiens
How it was run: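 Jurkat cells loaded with Fluo-3, washed in HBSS with 1 mM CaCl₂, 1 mM MgCl₂, 10 mM HEPES, 2 mM probenecid, 1% FBS, pH 7.4. Final 3 × 10⁵ cells/mL. Compound added for 15 min at room temperature, then anti-CD3 (clone X35, final 0.25 µg/mL). FLIPR fluorescence followed for 13 min. Peak minus baseline plotted against concentration gives EC₅₀. Mean of two or more experiments in duplicate ± SD.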

tissue or blood = type: functional, tissue-based; details: Homo sapiens
[1] = molecular target: Tyrosine-protein kinase Lck (Homo sapiens, UniProt P06239); experiment: Inhibition of p56 Lck tyrosine kinase
Tyrosine-protein kinase Lck, sequence (P06239 whole entry): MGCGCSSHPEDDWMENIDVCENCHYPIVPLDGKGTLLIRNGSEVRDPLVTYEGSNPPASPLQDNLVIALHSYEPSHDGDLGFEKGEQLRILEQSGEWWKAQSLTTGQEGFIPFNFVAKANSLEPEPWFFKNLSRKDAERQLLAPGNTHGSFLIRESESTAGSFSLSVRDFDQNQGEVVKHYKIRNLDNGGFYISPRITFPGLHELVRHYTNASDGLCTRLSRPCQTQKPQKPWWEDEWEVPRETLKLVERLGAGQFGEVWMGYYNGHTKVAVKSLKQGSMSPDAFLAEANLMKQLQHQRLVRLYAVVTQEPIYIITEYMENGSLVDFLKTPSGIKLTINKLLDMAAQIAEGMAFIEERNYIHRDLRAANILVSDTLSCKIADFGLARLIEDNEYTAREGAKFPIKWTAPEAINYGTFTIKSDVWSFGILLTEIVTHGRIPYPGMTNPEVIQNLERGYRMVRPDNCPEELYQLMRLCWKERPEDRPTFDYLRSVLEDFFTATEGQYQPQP

What does the source list for `Cc1c(/C=C/CN)nc(O)c2c1ccc1nc(Nc3c(Cl)cccc3Cl)n(C)c12`?
EC50 (Homo sapiens): 3.3 µM; EC50 (Jurkat): 0.021 µM; EC50 (tissue or blood): 0.92 µM; IC50 [1]: 0.002 µM

Which EC50 (Jurkat) does the source give for `Cc1c(/C=C/CN2CCOCC2)nc(O)c2c1ccc1nc(Nc3c(Cl)cccc3Cl)n(C)c12` here?
The EC50 was 0.03 µM.

And the EC50 (tissue or blood)?
Its EC50 is 0.17 µM.

And the IC50 [1]?
Its IC50 is 0.004 µM.

For `Cc1nc(O)c2c(ccc3c2nc(Nc2c(Cl)cccc2Cl)n3C)c1C`, which IC50 [1] is on record?
Its IC50 is > 2 µM.

Which EC50 (Jurkat) does the source give for `Cc1c(/C=C/CN(C)Cc2ccccc2)nc(O)c2c1ccc1nc(Nc3c(Cl)cccc3Cl)n(C)c12` here?
The EC50 was 0.2 µM.

What about the IC50 [1] of the same compound?
The IC50 was 0.01 µM.

For `Cc1c(CNCc2ccccc2)nc(O)c2c1ccc1nc(Nc3c(Cl)cccc3Cl)n(C)c12`, which EC50 (Jurkat) is on record?
Its EC50 is 4.2 µM.

What about the IC50 [1] of the same compound?
The IC50 was 2 µM.

Which EC50 (Jurkat) does the source give for `CCNC/C=C/c1nc(O)c2c(ccc3nc(Nc4c(Cl)cccc4Cl)n(C)c32)c1C` here?
Its EC50 is 0.009 µM.

What about the IC50 [1] of the same compound?
Its IC50 is 0.002 µM.

What does the source list for `CCNC(=O)Cc1c(C)nc(O)c2c1ccc1nc(Nc3c(Cl)cccc3Cl)n(C)c12`?
EC50 (Jurkat): 0.6 µM; IC50 [1]: 0.46 µM

With `C=Cc1nc(O)c2c(ccc3nc(Nc4c(Cl)cccc4Cl)n(C)c32)c1C` as the compound, how does the EC50 (Homo sapiens) read?
Its EC50 is 12 µM.

What about the EC50 (Jurkat) of the same compound?
Its EC50 is 0.02 µM.

What about the EC50 (tissue or blood) of the same compound?
The EC50 was 0.9 µM.

What about the IC50 [1] of the same compound?
Its IC50 is 0.045 µM.

For `Cc1nc(O)c2c(ccc3nc(Nc4c(Cl)cccc4Cl)n(C)c32)c1CCC(=O)N1CCOCC1`, which EC50 (Jurkat) is on record?
The EC50 was 0.27 µM.

What about the IC50 [1] of the same compound?
The IC50 was 0.12 µM.

What does the source list for `COc1ccc(CNCc2cc3c(C)c(C)nc(O)c3c3c2nc(Nc2c(Cl)cccc2Cl)n3C)cc1`?
EC50 (Jurkat): 0.5 µM; IC50 [1]: 0.18 µM

For `Cc1nc(O)c2c(ccc3nc(Nc4c(Cl)cccc4Cl)n(C)c32)c1CCO`, which EC50 (Jurkat) is on record?
Its EC50 is 0.09 µM.

And the IC50 [1]?
The IC50 was 0.027 µM.

For `Cc1nc(O)c2c(ccc3nc(Nc4c(Cl)cccc4Cl)n(C)c32)c1CC(=O)N1CCN(C)CC1`, which EC50 (Jurkat) is on record?
Its EC50 is 1.2 µM.

What about the IC50 [1] of the same compound?
The IC50 was 0.44 µM.

With `Cc1nc(O)c2c(ccc3nc(Nc4c(Cl)cccc4Cl)n(C)c32)c1CCCN1CCOCC1` as the compound, how does the EC50 (Jurkat) read?
Its EC50 is 0.3 µM.

What about the IC50 [1] of the same compound?
Its IC50 is 0.11 µM.

With `CCn1c(Nc2c(Cl)cccc2Cl)nc2ccc3c(C)c(C)nc(O)c3c21` as the compound, how does the IC50 [1] read?
The IC50 was > 2.5 µM.

With `Cc1c(/C=C/CO)nc(O)c2c1ccc1nc(Nc3c(Cl)cccc3Cl)n(C)c12` as the compound, how does the EC50 (Homo sapiens) read?
Its EC50 is 3 µM.

What about the EC50 (Jurkat) of the same compound?
The EC50 was 0.008 µM.

Which EC50 (Jurkat) does the source give for `Cc1nc(O)c2c(ccc3nc(Nc4c(Cl)cccc4Cl)n(C)c32)c1CC(=O)N1CCOCC1` here?
Its EC50 is 0.66 µM.

What about the IC50 [1] of the same compound?
The IC50 was 0.12 µM.
